Consider 14 compounds from ChEMBL document CHEMBL1152495, “Synthesis and antimicrobial studies of novel methylene bridged benzisoxazolyl imidazo[2,1-b][1,3,4]thiadiazole derivatives” (2009).

Values after ≈ are worked out from the molar mass of the structure shown.

Holding throughout (type): functional
The subject of test [1] is Pseudomonas aeruginosa. Description: Antibacterial activity against Pseudomonas aeruginosa ATCC 10145 at 100 ug/ml after 24 hrs by agar well diffusion method. To be noted: ATCC 10145, 24 h, read-out: IZ. Put shortly: (§1)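 Agar well diffusion on Mueller Hinton agar (20 mL per dish), seeded homogeneously with liquid bacterial culture by spread plating. Samples loaded directly into wells, dimethylformamide as solvent control, ampicillin as reference drug. Plates incubated at 37 °C for 24 h. All determinations done in triplicate.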

Test [2] has as its system Candida albicans. Description: Antifungal activity against Candida albicans after 72 hrs by agar well diffusion method. Put shortly:
(§2)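 Fungi grown on Potato Dextrose Agar (20 mL per dish), seeded homogeneously with liquid culture by spread plating. Samples loaded directly into agar wells, with dimethylformamide as solvent control and clotrimazole as reference drug. Plates incubated at 25 °C for 72 h, triplicate determinations.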

Test [3] has as its system Aspergillus fumigatus. Description: Antifungal activity against Aspergillus fumigatus after 72 hrs by agar well diffusion method. Put shortly: as §2
In test [4] the test system is Escherichia coli. Briefly: Antibacterial activity against Escherichia coli ATCC 35218 after 24 hrs by agar well diffusion method. Conditions: ATCC 35218, 24 h. Put shortly: as §1
For test [5], the system named is Pseudomonas aeruginosa. Description: Antibacterial activity against Pseudomonas aeruginosa ATCC 10145 after 24 hrs by agar well diffusion method. To be noted: ATCC 10145, 24 h. Put shortly:
as §1

In test [6] the test system is Escherichia coli. Description: Antibacterial activity against Escherichia coli ATCC 35218 at 100 ug/ml after 24 hrs by agar well diffusion method. Conditions: ATCC 35218, 24 h, read-out: IZ. Put shortly: as §1
In test [7] the test system is Aspergillus fumigatus. Briefly: Antifungal activity against Aspergillus fumigatus at 100 ug/ml after 72 hrs by agar well diffusion method. Conditions: read-out: IZ. Put shortly: as §2
Test [8] has as its system Staphylococcus aureus. Description: Antibacterial activity against Staphylococcus aureus ATCC 25923 after 24 hrs by agar well diffusion method. To be noted: ATCC 25923, 24 h. Put shortly:
as §1

Test [9] concerns Candida albicans. Briefly: Antifungal activity against Candida albicans at 100 ug/ml after 72 hrs by agar well diffusion method. Conditions: read-out: IZ. Put shortly: as §2
Test [10] deals with Bacillus subtilis. Briefly: Antibacterial activity against Bacillus subtilis ATCC 6633 at 100 ug/ml after 24 hrs by agar well diffusion method. Conditions: ATCC 6633, 24 h, read-out: IZ. Put shortly: as §1
The subject of test [11] is Staphylococcus aureus. Description: Antibacterial activity against Staphylococcus aureus ATCC 25923 at 100 ug/ml after 24 hrs by agar well diffusion method. To be noted: ATCC 25923, 24 h, read-out: IZ. Put shortly: as §1
For test [12], the system named is Bacillus subtilis. Briefly: Antibacterial activity against Bacillus subtilis ATCC 6633 after 24 hrs by agar well diffusion method. Conditions: ATCC 6633, 24 h. Put shortly:
as §1

For `O=c1oc2ccccc2cc1-c1cn2nc(Cc3noc4ccccc34)sc2n1`, the zone of inhibition at 100 µg/mL in test [1] is 10 mm; in [6], 10 mm; in [7], 13 mm; in [9], 20 mm; in test [10], 15 mm; in test [11], 13 mm. Also, the MIC in test [2] worked out at 2.5 µg/mL (≈ 6.24 µM); in test [3], 3.5 µg/mL (≈ 8.74 µM); in [4] it was 3.5 µg/mL (≈ 8.74 µM); in [5], 3 µg/mL (≈ 7.49 µM); in test [8], 3 µg/mL (≈ 7.49 µM); in [12], 1 µg/mL (≈ 2.5 µM).

With `O=c1oc2ccccc2cc1-c1nc2sc(Cc3noc4ccccc34)nn2c1Br`, the zone of inhibition at 100 µg/mL in test [1] is 14 mm; in test [6], 13 mm; in test [7] it was 17 mm; in test [9], 14 mm; in test [10], 10 mm; in test [11] it was 15 mm. The MIC in [2] is 3 µg/mL (≈ 6.26 µM); in [3], 2.5 µg/mL (≈ 5.22 µM); in test [4], 2.5 µg/mL (≈ 5.22 µM); in test [5] it was 2.5 µg/mL (≈ 5.22 µM); in [8] it was 2 µg/mL (≈ 4.17 µM); in test [12], 3 µg/mL (≈ 6.26 µM).

Regarding `O=Nc1c(-c2cc3ccccc3oc2=O)nc2sc(Cc3noc4ccccc34)nn12`, the zone of inhibition at 100 µg/mL in [1] amounted to 14 mm; in test [6] it was 12 mm; in [7], 12 mm; in test [9], 15 mm; in test [10] it was 15 mm; in test [11], 14 mm. In addition, the MIC in test [2] is 3 µg/mL (≈ 6.99 µM); in test [3], 3.5 µg/mL (≈ 8.15 µM); in test [4], 3 µg/mL (≈ 6.99 µM); in test [5], 2.5 µg/mL (≈ 5.82 µM); in [8], 1.5 µg/mL (≈ 3.49 µM); in test [12], 1.5 µg/mL (≈ 3.49 µM).

For `N#CSc1c(-c2cc3ccccc3oc2=O)nc2sc(Cc3noc4ccccc34)nn12`, the zone of inhibition at 100 µg/mL in test [1] came out at 16 mm; in test [6] it was 14 mm; in test [7], 19 mm; in test [9], 12 mm; in test [10], 15 mm; in [11], 14 mm. Moreover, the MIC in test [2] is 3.5 µg/mL (≈ 7.65 µM); in test [3], 2 µg/mL (≈ 4.37 µM); in [4], 3.5 µg/mL (≈ 7.65 µM); in [5], 2 µg/mL (≈ 4.37 µM); in test [8], 1.5 µg/mL (≈ 3.28 µM); in [12], 1 µg/mL (≈ 2.19 µM).

Regarding `COc1ccc(-c2nc3sc(Cc4noc5ccccc45)nn3c2N=O)cc1`, the zone of inhibition at 100 µg/mL in [1] was 8 mm; in test [6], 16 mm; in [7], 10 mm; in [9], 14 mm; in [10] it was 11 mm; in test [11], 13 mm. The MIC in [2] was found to be 3 µg/mL (≈ 7.66 µM); in test [3] it was 4 µg/mL (≈ 10.2 µM); in [4], 2 µg/mL (≈ 5.11 µM); in test [5] it was 3.5 µg/mL (≈ 8.94 µM); in test [8] it was 1.5 µg/mL (≈ 3.83 µM); in test [12], 3 µg/mL (≈ 7.66 µM).

Take `COc1ccc(-c2nc3sc(Cc4noc5ccccc45)nn3c2Br)cc1`: the zone of inhibition at 100 µg/mL amounted to 17 mm in [1]; 16 mm in test [6]; 15 mm in test [7]; 10 mm in test [9]; 18 mm in test [10]; 11 mm in [11]. The minimum inhibitory concentration (MIC) in [2] was 4 µg/mL (≈ 9.06 µM); in [3], 2.5 µg/mL (≈ 5.66 µM); in test [4], 2 µg/mL (≈ 4.53 µM); in [5], 2 µg/mL (≈ 4.53 µM); in [8], 1.5 µg/mL (≈ 3.4 µM); in [12], 0.5 µg/mL (≈ 1.13 µM).

For the compound `c1ccc(-c2cn3nc(Cc4noc5ccccc45)sc3n2)cc1`, the zone of inhibition at 100 µg/mL was determined as 9 mm in test [1]; 9 mm in test [6]; 19 mm in test [7]; 12 mm in test [9]; 11 mm in [10]; 16 mm in test [11]. For the same compound, the minimal inhibitory concentration (MIC) in [2] is 3.5 µg/mL (≈ 10.5 µM); in [3], 2 µg/mL (≈ 6.02 µM); in test [4] it was 3.5 µg/mL (≈ 10.5 µM); in test [5] it was 3.5 µg/mL (≈ 10.5 µM); in test [8], 1 µg/mL (≈ 3.01 µM); in test [12] it was 2 µg/mL (≈ 6.02 µM).

Turning to `Nc1nnc(Cc2noc3ccccc23)s1`, the zone of inhibition at 100 µg/mL in test [1] amounted to 14 mm; in test [6], 10 mm; in test [7] it was 11 mm; in test [9], 14 mm; in test [10], 15 mm; in test [11] it was 15 mm. For the same compound, the MIC in test [2] was 3 µg/mL (≈ 12.9 µM); in test [3], 3.5 µg/mL (≈ 15.1 µM); in [4], 3.5 µg/mL (≈ 15.1 µM); in test [5], 2.5 µg/mL (≈ 10.8 µM); in test [8], 1.5 µg/mL (≈ 6.46 µM); in [12], 1 µg/mL (≈ 4.31 µM).

For `O=[N+]([O-])c1ccc(-c2nc3sc(Cc4noc5ccccc45)nn3c2Br)cc1`, the zone of inhibition at 100 µg/mL in test [1] turned out to be 11 mm; in test [6], 10 mm; in test [7], 8 mm; in test [9] it was 9 mm; in test [10], 12 mm; in [11] it was 11 mm. Further, the MIC in [2] was found to be 4 µg/mL (≈ 8.77 µM); in test [3], 4.5 µg/mL (≈ 9.86 µM); in [4] it was 3.5 µg/mL (≈ 7.67 µM); in test [5] it was 3 µg/mL (≈ 6.57 µM); in test [8], 2 µg/mL (≈ 4.38 µM); in test [12], 2.5 µg/mL (≈ 5.48 µM).

Regarding `O=Nc1c(-c2ccc([N+](=O)[O-])cc2)nc2sc(Cc3noc4ccccc34)nn12`, the zone of inhibition at 100 µg/mL came to 11 mm in test [1]; 9 mm in test [6]; 11 mm in [7]; 17 mm in [9]; 14 mm in test [10]; 12 mm in [11]. Also, the MIC in test [2] stood at 2.5 µg/mL (≈ 6.15 µM); in [3] it was 4 µg/mL (≈ 9.84 µM); in test [4], 3.5 µg/mL (≈ 8.61 µM); in [5], 3 µg/mL (≈ 7.38 µM); in test [8], 1.5 µg/mL (≈ 3.69 µM); in test [12] it was 1.5 µg/mL (≈ 3.69 µM).

In the case of `N#CSc1c(-c2ccccc2)nc2sc(Cc3noc4ccccc34)nn12`, the zone of inhibition at 100 µg/mL in [1] was determined as 17 mm; in test [6], 12 mm; in [7] it was 15 mm; in test [9], 12 mm; in test [10] it was 14 mm; in test [11], 16 mm. The minimum inhibitory concentration (MIC) in [2] stood at 3.5 µg/mL (≈ 8.99 µM); in [3], 2.5 µg/mL (≈ 6.42 µM); in test [4], 3 µg/mL (≈ 7.7 µM); in test [5], 2 µg/mL (≈ 5.14 µM); in test [8], 1.5 µg/mL (≈ 3.85 µM); in test [12], 1.5 µg/mL (≈ 3.85 µM).

On to `Brc1ccc(-c2nc3sc(Cc4noc5ccccc45)nn3c2Br)cc1`, for which the zone of inhibition at 100 µg/mL in test [1] amounted to 16 mm; in [6], 14 mm; in test [7] it was 16 mm; in test [9], 16 mm; in test [10], 12 mm; in test [11], 13 mm. The MIC in [2] turned out to be 2.5 µg/mL (≈ 5.1 µM); in test [3], 2.5 µg/mL (≈ 5.1 µM); in test [4], 2 µg/mL (≈ 4.08 µM); in test [5], 2 µg/mL (≈ 4.08 µM); in test [8] it was 2 µg/mL (≈ 4.08 µM); in test [12] it was 2.5 µg/mL (≈ 5.1 µM).

Regarding `O=Nc1c(-c2ccccc2)nc2sc(Cc3noc4ccccc34)nn12`, the zone of inhibition at 100 µg/mL in [1] is 10 mm; in [6] it was 11 mm; in [7], 16 mm; in [9], 13 mm; in [10] it was 13 mm; in test [11], 18 mm. The minimum inhibitory concentration (MIC) in test [2] was found to be 3.5 µg/mL (≈ 9.68 µM); in [3] it was 2.5 µg/mL (≈ 6.92 µM); in [4], 3 µg/mL (≈ 8.3 µM); in test [5], 3 µg/mL (≈ 8.3 µM); in test [8], 1 µg/mL (≈ 2.77 µM); in test [12] it was 2 µg/mL (≈ 5.53 µM).

For `O=[N+]([O-])c1ccc(-c2cn3nc(Cc4noc5ccccc45)sc3n2)cc1`, the zone of inhibition at 100 µg/mL in test [1] came to 8 mm; in test [6] it was 13 mm; in test [7], 11 mm; in test [9] it was 10 mm; in test [10], 11 mm; in test [11] it was 14 mm. Moreover, the MIC amounted to 3.5 µg/mL (≈ 9.27 µM) in test [2]; 4 µg/mL (≈ 10.6 µM) in test [3]; 3 µg/mL (≈ 7.95 µM) in test [4]; 3.5 µg/mL (≈ 9.27 µM) in [5]; 1.5 µg/mL (≈ 3.97 µM) in test [8]; 2.5 µg/mL (≈ 6.62 µM) in [12].
